Assay outcomes (PubChem BioAssay)
Compounds with a hit are over-represented: about 2% of the library has one in this group of screens.
NTR1 agonist – activates human neurotensin receptor 1; NTR1-U2OS beta-arrestin-GFP spot imaging, agonist mode; activation, % at 20 µM; 330,000 compounds, 0.17% hits; AID 493036;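 active = activation at or above 40% of the spot to cytoplasm intensity ratio, with at least 20 cells analyzed; inconclusive = wells under 20 cells, flagged as cytotoxic or low count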
Target sequence (P30989 whole entry, looked up): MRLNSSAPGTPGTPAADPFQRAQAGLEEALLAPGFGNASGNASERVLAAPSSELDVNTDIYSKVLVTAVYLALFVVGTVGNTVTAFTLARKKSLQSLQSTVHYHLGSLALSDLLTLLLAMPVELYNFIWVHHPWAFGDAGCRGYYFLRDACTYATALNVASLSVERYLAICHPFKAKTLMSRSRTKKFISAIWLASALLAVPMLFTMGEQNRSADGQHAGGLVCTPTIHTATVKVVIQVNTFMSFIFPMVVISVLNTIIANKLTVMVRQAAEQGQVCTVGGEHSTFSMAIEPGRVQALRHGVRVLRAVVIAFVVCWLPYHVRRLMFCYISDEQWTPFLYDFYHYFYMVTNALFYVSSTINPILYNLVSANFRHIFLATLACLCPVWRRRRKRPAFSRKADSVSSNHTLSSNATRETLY
CAL PDZ FP-1 – blocks peptide binding to human CAL PDZ domain | purified CAL PDZ, TMR-peptide fluorescence polarization, 1 h | Q9HD26 | 330,000 compounds, 0.02% hits | inhibition, % at 20 µM;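 active = highest replicate inhibition of at least 40%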
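Test system: purified CerCALP PDZ construct; Compound dosing: one concentration, 20 µM compound; Also added: TMR-labelled reporter peptide T*-PRC34 bound in PDZ groove; Read-out: inhibition from polarization loss; Controls: unlabelled peptide and DMSO controls; Signal: FP readout, S and P plane fluorescence; Incubation: 1 h at RT.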
PKA-R2B act – activators of human PKA-R2B complex; activation, % at 11.4 µM; AID 504700; PKA-R2B holoenzyme dissociation, Cy5-IP20 fluorescence polarization; R2B truncated from residue 108, S112A mutant; 0% DMSO only, 100% 113 µM cGMP; 340,000 compounds, 0.079% hits;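 active = activation above a cutoff set at the mean over all compounds plus 3 SD, cut at about 18% in these data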;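 also: higher means more holoenzyme dissociation and a rise in polarization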
CAL PDZ FP-2 – blocks peptide binding to the human CAL PDZ domain | inhibition, % at 24.9 µM | 300,000 compounds, 0.92% hits | Q9HD26 | purified CAL PDZ, TMR-peptide fluorescence polarization, 1 h;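 active = mean inhibition of at least 30% with at least half of replicates also reaching 30%; inconclusive = no clear call, values can overlap the other calls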
PKA-R1A activ – PKA-R1A complex activation. P00514+P68181. PKA-R1A dissociation, Cy5-IP20 fluorescence polarization; scaled: DMSO 0%, 113 µM cGMP 100%. activation, % at 11.4 µM. 340,000 compounds, 0.083% hits. AID 504707;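 active = percent activation above the mean of all tested compounds plus 3 SD, cut at about 19% in these data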;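 also: higher means more PKAc released from R1A so a rise in polarization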
dFosB act – enhances mouse delta FosB homodimer DNA binding; P13346; purified delta FosB, TAMRA-CDK5 oligo fluorescence polarization; percent of positive-control signal above neutral wells; activation, % at 25 µM; 340,000 compounds, 0.99% hits; AID 493131;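 active = mean activation above about 17%, with every replicate also reaching it, limit read from the data, passing the limit was not always enough; inconclusive = only one of the two conditions met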
NTR1 ag conf – NTR1 (human) agonism, confirmed; AID 504550; 480 compounds, 38% hits; shares compounds with NTR1 agonist; activation, % at 20 µM; NTR1-U2OS beta-arrestin-GFP translocation imaging;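 active = mean activation at 20 µM of at least 40%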
Large screens that a line does not name were inactive (follow-up assays come after a bar, where shown).

COCCNC(=O)c1cc(S(=O)(=O)N(C)C2CCCCC2)ccc1Cl	none (no result: NTR1 agonist, CAL PDZ FP-1, CAL PDZ FP-2, dFosB act)
Cc1nnc(SCC(=O)NC2CCCCCC2)n1C(C)C	none
COc1ccccc1NC(=O)C(C)OC(=O)c1nc2nc(C)cc(C)n2n1 (centres undefined)	none
CCCNc1c(NS(=O)(=O)c2ccc(OC)c(OC)c2)c(=O)oc2ccccc12	none (no result: CAL PDZ FP-2)
COc1ccc(NC(=O)COC(=O)C2CCCN2C(=O)OC(C)(C)C)cc1Cl (centres undefined)	none (no result: NTR1 agonist, CAL PDZ FP-1, CAL PDZ FP-2, dFosB act)
C[C@H](NC(=O)c1[nH]cnc1C(=O)Nc1ccc(Cl)cc1)C(=O)OC(C)(C)C	NTR1 agonist 41.4 | NTR1 ag conf inactive
COc1ccc(NC(=O)NCc2ccc3c(c2)OCO3)cc1OC	none
COc1cc2c3nnc(-c4ccc(F)cc4)c-3cn(Cc3cccc(F)c3)c2cc1OC	NTR1 agonist 65, dFosB act 38 | NTR1 ag conf 71
N=c1c(C(=O)NCCN2CCOCC2)cc2c(=O)n3ccccc3nc2n1CCc1ccccc1	none
CCOc1ccc(N(CC(=O)N2CCc3ccccc32)S(=O)(=O)c2c(C)noc2C)cc1	none
CCOC(=O)c1ccc(NC(=O)c2nc[nH]c2C(=O)N[C@@H](C)C(=O)OC(C)(C)C)cc1	NTR1 agonist 42.6 | NTR1 ag conf inactive
O=C(c1ccccc1)N(c1ccccc1)c1nccc2ccccc12	none (no result: NTR1 agonist)
Cc1cccc(-c2nc(Nc3cccc(O)c3)c3ccccc3n2)c1	NTR1 agonist 53.2 | NTR1 ag conf inactive
O=C(CCNS(=O)(=O)c1ccc(Cl)cc1)N1CCOCC1	none
CC(C)(c1ccc(O)cc1)c1ccc(O)c(C(=O)O)c1	none (no result: NTR1 agonist, CAL PDZ FP-1, CAL PDZ FP-2, dFosB act)
OC(CNCCc1ccc(C(F)(F)F)cc1)COc1ccc2ccccc2c1 (centres undefined)	NTR1 agonist 50.7 | NTR1 ag conf inactive
CCC(C)[C@H]1CN=C(N)N1CCc1cccc(F)c1 (some centres undefined)	none
Cc1ccc(CC(=O)NNC(=O)c2ccncc2)cc1C	none
COc1ccccc1C(CNc1ccc(S(=O)(=O)N2CCCC2)cc1[N+](=O)[O-])N(C)C (centres undefined)	none
CCCCCCOc1ccc(/C(C)=N/NC2=NCCN2)cc1[N+](=O)[O-]	NTR1 agonist 41, dFosB act 55 | NTR1 ag conf 46
CCOC(=O)C1=C(CS(=O)(=O)c2ccc(C)cc2)NC(=O)NC1c1ccc(O)c(OC)c1 (centres undefined)	none
Cc1ccc(-c2cc(-c3ccc(C)cc3O)[nH]n2)cc1	none (no result: CAL PDZ FP-1)
O=C(CCS(=O)(=O)c1ccccc1)Nc1cccc(-c2nc3ccccc3s2)c1	NTR1 agonist 49 | NTR1 ag conf inactive
O[C@@H]1C[C@H](c2ccc(Cl)cc2)N(Cc2cccs2)C[C@H]1n1cc(C2CC2)nn1	none (no result: NTR1 agonist, CAL PDZ FP-1, CAL PDZ FP-2, dFosB act)
COC(=O)C1=NNC(C(=O)OC)C1c1ccccc1 (centres undefined)	none (no result: NTR1 agonist)
O=C(OCC(=O)N1CCOCC1)c1cccc(S(=O)(=O)N2CCCc3ccccc32)c1	none
O=C(/C=C/c1cccc(Cl)c1)OCc1cn2cc(Cl)ccc2n1	none
CC(C)(C)OC(=O)COc1cc(OCC(=O)OC(C)(C)C)c2c(=O)cc(-c3ccccc3)oc2c1	NTR1 agonist 53 | NTR1 ag conf inactive
COc1ccc(/C=C2/SC(=S)N(Cc3ccccc3)C2=O)cc1O	NTR1 agonist 44.4 | NTR1 ag conf inactive
Cc1cccc(NC(=O)c2nc[nH]c2C(=O)N[C@H](C)c2ccccc2)c1	NTR1 agonist 48 | NTR1 ag conf inactive
COc1ccc2c(c1)[nH]c1c(=O)n(/N=C/c3ccc(OC)c(COc4ccccn4)c3)cnc12	none
CN(C(=O)COC(=O)c1ccc([N+](=O)[O-])cc1Cl)C1CCCCC1	none
COc1ccc(C2CC(c3ccccc3)=NN2c2ccc(C(N)=O)cc2)cc1 (centres undefined)	NTR1 agonist 41.0 | NTR1 ag conf inactive
COc1ccc(CC(=O)Nc2cccc(-c3nnc(-c4cccc(C)c4)o3)c2)cc1OC	NTR1 agonist 41 | NTR1 ag conf 58
C=CCn1c(=NC(=O)c2cccc(N3C(=O)CCC3=O)c2)sc2cccc(OC)c21	NTR1 agonist 47 | NTR1 ag conf 54
Cc1cccc(C(=O)Nc2ccc(C(=O)/C=C/c3cccnc3)cc2)c1	none (no result: NTR1 agonist)
Cc1ccc(NC(=O)c2cc3ccccc3oc2=N)cc1	none
CCC(CO)Oc1cc(NCc2ccc(C(C)(C)C)cc2)c2ncn(C(C)C)c2c1 (centres undefined)	none
Cc1cc(N2CCN(C)CC2)ccc1NC(=O)c1cccc(S(=O)(=O)N2CCc3ccccc3C2)c1	NTR1 agonist 42.1 | NTR1 ag conf inactive
COc1cccc(NC(=O)CN(C)C(=O)C23CC4CC(CC(Cl)(C4)C2)C3)c1	none (no result: CAL PDZ FP-2)
COc1cc(C(=O)N/N=C/c2ccc(OC(=O)c3cccc(C)c3)cc2)ccc1O	NTR1 agonist 52 | NTR1 ag conf inactive
Cc1ccc(-c2nc3cccnc3o2)cc1NC(=O)COc1ccc(C(C)(C)C)cc1	NTR1 agonist 62 | NTR1 ag conf inactive
O=C(CCCN1C(=O)S/C(=C\c2ccccc2)C1=O)NNC(=O)c1ccccc1O	none
O=C(Nc1ccc([N+](=O)[O-])cc1)Nc1ccc(N2CCOCC2)c2nonc12	NTR1 agonist 42 (no result: CAL PDZ FP-2) | NTR1 ag conf 65
C[C@@H]1CN([C@@H](C)CO)C(=O)c2cc(NC(=O)C3CCCCC3)ccc2O[C@@H](C)CCCCO[C@H]1CN(C)S(=O)(=O)c1ccc(Cl)cc1	none (no result: NTR1 agonist, CAL PDZ FP-1, CAL PDZ FP-2, dFosB act)
CCSc1ccc2c(c1)N(CCCN1CCN(C)CC1)c1ccccc1S2	NTR1 agonist 43 | NTR1 ag conf inactive
COc1ccc(Cn2c(SCc3ccc(C)cc3)nc3cc(OC)c(OC)cc3c2=N)cc1Cl	NTR1 agonist 54.2, dFosB act 58.8 | NTR1 ag conf 63.7
CCOc1cccc(-c2nn(-c3ccccc3)cc2/C=C(/C#N)C(=O)NCCCn2ccnc2)c1	NTR1 agonist 44 | NTR1 ag conf inactive
O=C(Nc1nc(-c2nc3ccccc3s2)cs1)C1COc2ccccc2O1 (centres undefined)	NTR1 agonist 41 (no result: CAL PDZ FP-2) | NTR1 ag conf inactive
COc1cc2c3nnc(-c4ccc(F)cc4)c-3cn(Cc3ccc(C)cc3)c2cc1OC	NTR1 agonist 112, dFosB act inconclusive (no result: CAL PDZ FP-2) | NTR1 ag conf 96
CC(=O)Nc1cccc(C(=O)/C=C/c2ccc(Br)cc2)c1	NTR1 agonist 48 | NTR1 ag conf 73
Cc1cc(C)n(-c2nc(Nc3ccccc3C)nc(-n3nc(C)cc3C)n2)n1	NTR1 agonist 48 (no result: CAL PDZ FP-1, PKA-R2B act, CAL PDZ FP-2, PKA-R1A activ, dFosB act) | NTR1 ag conf 71
O=C1c2[nH]nc(-c3ccccc3O)c2C(c2cccc(Cl)c2)N1Cc1ccco1 (centres undefined)	NTR1 agonist 46 (no result: CAL PDZ FP-2) | NTR1 ag conf inactive
